ChEMBL document CHEMBL1275303, “Synthesis and antimicrobial activity of 2-substituted [4-(1,3,4-oxadiazol-2-yl methyl)] phthalazin-1(2H)-one derivatives” (2010)

What was measured:
[1] = system: Staphylococcus aureus; assay: Antimicrobial activity against Staphylococcus aureus at 50 ug/mL after 24 hrs by well plate method; type: functional; conditions: read-out: IZ
Method in brief: (§1)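 Agar well diffusion in nutrient agar. About 1 cm³ of a 24 h broth culture was placed in sterile dishes, and molten agar at 45 °C was poured over it and set. 6 mm wells were bored and filled with compound in DMSO (100 or 50). Plates were incubated 24 h at 37 °C, and the inhibition zone was read in mm. Duplicate runs, with standard deviation; amoxicillin as reference.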

[2] = system: Nannizzia gypsea; assay: Antimicrobial activity against Microsporum gypseum at 50 ug/mL after 72 hrs by well plate method; type: functional; conditions: read-out: IZ
Method in brief: (§2)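 Antifungal well-plate assay on Sabouraud dextrose agar using a 72 h old broth culture of the fungal strain. Wells were filled with compound dissolved in DMSO (100 or 50), and the zone of inhibition around each well was measured. […] served as reference.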

[3] = system: Nannizzia gypsea; assay: Antimicrobial activity against Microsporum gypseum at 100 ug/mL after 72 hrs by well plate method; type: functional; conditions: read-out: IZ; method in brief: as §2
[4] = system: Escherichia coli; assay: Antimicrobial activity against Escherichia coli at 100 ug/mL after 24 hrs by well plate method; type: functional; conditions: read-out: IZ; method in brief: as §1
[5] = system: Candida albicans; assay: Antimicrobial activity against Candida albicans at 50 ug/mL after 72 hrs by well plate method; type: functional; conditions: read-out: IZ; method in brief: as §2
[6] = system: Salmonella typhi; assay: Antimicrobial activity against Salmonella typhi at 50 ug/mL after 24 hrs by well plate method; type: functional, Salmonella enterica subsp. enterica serovar Typhi; conditions: Salmonella enterica, read-out: IZ
Method in brief: (§3)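 Agar well diffusion in nutrient agar: about 1 cm³ of a 24 h broth culture placed in a sterile dish, molten agar at 45 °C poured over it and allowed to set. 6 mm holes cut with a sterile cork borer and filled with compound solution in DMSO. Incubated 24 h at 37 °C; inhibition zone diameter read in mm. Run in duplicate, standard deviation calculated.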

[7] = system: Chrysosporium keratinophilum; assay: Antimicrobial activity against Chrysosporium keratinophilum at 50 ug/mL after 72 hrs by well plate method; type: functional; conditions: read-out: IZ; method in brief: as §2
[8] = system: Candida albicans; assay: Antimicrobial activity against Candida albicans at 100 ug/mL after 72 hrs by well plate method; type: functional; conditions: read-out: IZ; method in brief: as §2
[9] = system: Aspergillus flavus; assay: Antimicrobial activity against Aspergillus flavus at 100 ug/mL after 72 hrs by well plate method; type: functional; conditions: read-out: IZ
[10] = system: Escherichia coli; assay: Antimicrobial activity against Escherichia coli at 50 ug/mL after 24 hrs by well plate method; type: functional; conditions: read-out: IZ; method in brief: as §1
[11] = system: Bacillus subtilis; assay: Antimicrobial activity against Bacillus subtilis at 50 ug/mL after 24 hrs by well plate method; type: functional; conditions: read-out: IZ; method in brief: as §1
[12] = system: Aspergillus flavus; assay: Antimicrobial activity against Aspergillus flavus at 50 ug/mL after 72 hrs by well plate method; type: functional; conditions: read-out: IZ
[13] = system: Chrysosporium keratinophilum; assay: Antimicrobial activity against Chrysosporium keratinophilum at 100 ug/mL after 72 hrs by well plate method; type: functional; conditions: read-out: IZ; method in brief: as §2
[14] = system: Bacillus subtilis; assay: Antimicrobial activity against Bacillus subtilis at 100 ug/mL after 24 hrs by well plate method; type: functional; conditions: read-out: IZ; method in brief: as §1
[15] = system: Staphylococcus aureus; assay: Antimicrobial activity against Staphylococcus aureus at 100 ug/mL after 24 hrs by well plate method; type: functional; conditions: read-out: IZ; method in brief: as §1
[16] = system: Salmonella typhi; assay: Antimicrobial activity against Salmonella typhi at 100 ug/mL after 24 hrs by well plate method; type: functional, Salmonella enterica subsp. enterica serovar Typhi; conditions: Salmonella enterica, read-out: IZ; method in brief: as §3

In the case of O=c1c2ccccc2c(Cc2nnc(C(F)(F)F)o2)nn1CCN1CCOCC1, the zone of inhibition at 50 µg/mL [1] is reported as 0 mm, the zone of inhibition at 50 µg/mL [2] is reported as 2 mm and the zone of inhibition at 100 µg/mL [3] is reported as 4 mm. It also gave a zone of inhibition at 100 µg/mL [4] of 3.5 mm, a zone of inhibition at 50 µg/mL [5] of 0.5 mm and a zone of inhibition at 50 µg/mL [6] of 0 mm. For the same compound, the zone of inhibition at 50 µg/mL [7] was 2 mm, the zone of inhibition at 100 µg/mL [8] was 3.5 mm and the zone of inhibition at 100 µg/mL [9] was 5.5 mm. It also gave a zone of inhibition at 50 µg/mL [10] of 0 mm, a zone of inhibition at 50 µg/mL [11] of 2 mm and a zone of inhibition at 50 µg/mL [12] of 2.5 mm. For the same compound, the zone of inhibition at 100 µg/mL [13] was 4.5 mm, the zone of inhibition at 100 µg/mL [14] was 5 mm and the zone of inhibition at 100 µg/mL [15] was 0 mm. For the same compound, the zone of inhibition at 100 µg/mL [16] was 2.5 mm.
O=c1c2ccccc2c(Cc2nnc(C(F)(F)F)o2)nn1Cc1ccc(Cl)nc1 gave a zone of inhibition at 50 µg/mL [1] of 3.5 mm, a zone of inhibition at 50 µg/mL [2] of 3 mm and a zone of inhibition at 100 µg/mL [3] of 5 mm. The zone of inhibition at 100 µg/mL [4] was 8 mm, the zone of inhibition at 50 µg/mL [5] was 1.5 mm and the zone of inhibition at 50 µg/mL [6] was 4 mm. The zone of inhibition at 50 µg/mL [7] was 1 mm, the zone of inhibition at 100 µg/mL [8] was 4.5 mm and the zone of inhibition at 100 µg/mL [9] was 2.5 mm. It also gave a zone of inhibition at 50 µg/mL [10] of 6 mm, a zone of inhibition at 50 µg/mL [11] of 0 mm and a zone of inhibition at 50 µg/mL [12] of 0 mm. For the same compound, the zone of inhibition at 100 µg/mL [13] was 4.5 mm, the zone of inhibition at 100 µg/mL [14] was 2 mm and the zone of inhibition at 100 µg/mL [15] was 6 mm. For the same compound, the zone of inhibition at 100 µg/mL [16] was 7 mm.
O=c1c2ccccc2c(Cc2nnc(-c3ccc(Cl)nc3)o2)nn1Cc1cnc(Cl)s1 gave a zone of inhibition at 50 µg/mL [1] of 4 mm, a zone of inhibition at 50 µg/mL [2] of 4 mm and a zone of inhibition at 100 µg/mL [3] of 7.5 mm. It also gave a zone of inhibition at 100 µg/mL [4] of 12 mm, a zone of inhibition at 50 µg/mL [5] of 9.5 mm and a zone of inhibition at 50 µg/mL [6] of 3 mm. The zone of inhibition at 50 µg/mL [7] was 5.5 mm, the zone of inhibition at 100 µg/mL [8] was 10.5 mm and the zone of inhibition at 100 µg/mL [9] was 8 mm. It also gave a zone of inhibition at 50 µg/mL [10] of 8 mm, a zone of inhibition at 50 µg/mL [11] of 4 mm and a zone of inhibition at 50 µg/mL [12] of 4 mm. The zone of inhibition at 100 µg/mL [13] was 8.5 mm, the zone of inhibition at 100 µg/mL [14] was 6 mm and the zone of inhibition at 100 µg/mL [15] was 7 mm. The zone of inhibition at 100 µg/mL [16] was 5 mm.
Cc1nnc(Cc2nn(Cc3ccc(Cl)nc3)c(=O)c3ccccc23)o1 showed a zone of inhibition at 50 µg/mL [1] of 0 mm, a zone of inhibition at 50 µg/mL [2] of 0 mm and a zone of inhibition at 100 µg/mL [3] of 2 mm. The zone of inhibition at 100 µg/mL [4] was 3.5 mm, the zone of inhibition at 50 µg/mL [5] was 1 mm and the zone of inhibition at 50 µg/mL [6] was 1 mm. It also gave a zone of inhibition at 50 µg/mL [7] of 0 mm, a zone of inhibition at 100 µg/mL [8] of 3.5 mm and a zone of inhibition at 100 µg/mL [9] of 5 mm. The zone of inhibition at 50 µg/mL [10] was 1.5 mm, the zone of inhibition at 50 µg/mL [11] was 0 mm and the zone of inhibition at 50 µg/mL [12] was 1 mm. For the same compound, the zone of inhibition at 100 µg/mL [13] was 0 mm, the zone of inhibition at 100 µg/mL [14] was 0 mm and the zone of inhibition at 100 µg/mL [15] was 1.5 mm. The zone of inhibition at 100 µg/mL [16] was 2.5 mm.
O=c1c2ccccc2c(Cc2nnc(-c3ccc(F)cc3)o2)nn1CCN1CCOCC1 showed a zone of inhibition at 50 µg/mL [1] of 0 mm, a zone of inhibition at 50 µg/mL [2] of 4 mm and a zone of inhibition at 100 µg/mL [3] of 7.5 mm. The zone of inhibition at 100 µg/mL [4] was 2 mm, the zone of inhibition at 50 µg/mL [5] was 2.5 mm and the zone of inhibition at 50 µg/mL [6] was 3.5 mm. For the same compound, the zone of inhibition at 50 µg/mL [7] was 2.5 mm, the zone of inhibition at 100 µg/mL [8] was 5.5 mm and the zone of inhibition at 100 µg/mL [9] was 4 mm. For the same compound, the zone of inhibition at 50 µg/mL [10] was 0 mm, the zone of inhibition at 50 µg/mL [11] was 3 mm and the zone of inhibition at 50 µg/mL [12] was 2 mm. The zone of inhibition at 100 µg/mL [13] was 5.5 mm, the zone of inhibition at 100 µg/mL [14] was 6 mm and the zone of inhibition at 100 µg/mL [15] was 1 mm. It also gave a zone of inhibition at 100 µg/mL [16] of 5 mm.
In the case of O=c1c2ccccc2c(Cc2nnc(-c3ccc(Cl)cc3)o2)nn1Cc1ccc(Cl)nc1, the zone of inhibition at 50 µg/mL [1] is reported as 1 mm, the zone of inhibition at 50 µg/mL [2] is reported as 1 mm and the zone of inhibition at 100 µg/mL [3] is reported as 4 mm. For the same compound, the zone of inhibition at 100 µg/mL [4] was 8 mm, the zone of inhibition at 50 µg/mL [5] was 3 mm and the zone of inhibition at 50 µg/mL [6] was 4 mm. It also gave a zone of inhibition at 50 µg/mL [7] of 1 mm, a zone of inhibition at 100 µg/mL [8] of 5.5 mm and a zone of inhibition at 100 µg/mL [9] of 5 mm. The zone of inhibition at 50 µg/mL [10] was 5 mm, the zone of inhibition at 50 µg/mL [11] was 3.5 mm and the zone of inhibition at 50 µg/mL [12] was 2.5 mm. It also gave a zone of inhibition at 100 µg/mL [13] of 3 mm, a zone of inhibition at 100 µg/mL [14] of 7 mm and a zone of inhibition at 100 µg/mL [15] of 4.5 mm. For the same compound, the zone of inhibition at 100 µg/mL [16] was 7.5 mm.
